The source made the active and inactive calls. The calls are words filed in the database; no cut-off is given here.
These molecules were tested on MCF7 (assay: Growth inhibition of human MCF7 cells at 15 uM measured after 72 hrs by AlamarBlue assay). Details: not given.
Format: functional, cell-based
Procedure, shortened: (§1)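 MCF-7 cells in DMEM with 10% FBS were seeded at 1×10³ cells/well. After 24 h at 37°C, 5% CO₂, compound in medium was added at varying concentrations for 72 h. AlamarBlue was then added for 3 h and fluorescence read (ex 540/em 590 nm). Percent growth was calculated from the readings, and GI50 from the dose response. Three independent determinations.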

SMILES	growth inhibition (GI)
CCCCCCCCCCCCCC(=S)NCCCC[C@H](NC(=O)OCc1ccccc1)C(=O)Nc1ccccc1	Active

These molecules were tested against T1, NAD-dependent protein deacetylase sirtuin-2 (Homo sapiens) (UniProt Q8IXJ6) (assay: Inhibition of SIRT2 in human MCF7 cells assessed as accumulation of acetylated-alpha tubulin at 0.1 uM measured after 24 hrs by Western blot analysis relative to alpha-tubulin). Details: not given.
T1 sequence (whole entry): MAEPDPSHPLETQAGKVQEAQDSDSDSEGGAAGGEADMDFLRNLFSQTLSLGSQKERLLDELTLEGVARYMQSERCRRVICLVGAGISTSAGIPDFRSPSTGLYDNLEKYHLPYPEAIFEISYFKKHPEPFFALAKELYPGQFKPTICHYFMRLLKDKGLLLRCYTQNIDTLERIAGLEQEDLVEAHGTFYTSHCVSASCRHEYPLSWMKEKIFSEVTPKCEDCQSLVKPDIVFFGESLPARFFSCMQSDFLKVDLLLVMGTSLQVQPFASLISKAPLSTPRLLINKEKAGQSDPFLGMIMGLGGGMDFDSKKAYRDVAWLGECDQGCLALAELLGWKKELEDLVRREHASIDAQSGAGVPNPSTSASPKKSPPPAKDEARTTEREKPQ
Format: cell-based
Procedure, shortened: (§2)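 MCF-7 cells (5×10⁵ per dish) were treated 24 h, lysed in SDS buffer and protein was quantified by BCA. Equal protein was run on 5–20% SDS-PAGE and transferred to PVDF. Blots were probed for H3K9Ac, H3, acetyl-α-tubulin and α-tubulin, then given HRP secondaries and ECL detection. Acetyl/total ratios came from blot optical density.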

fold change (FC)	SMILES
1.61	O=C(CCCCCCC(=O)Nc1ccccc1)NO

What follows are molecules tested on MCF7 (assay: Growth inhibition of human MCF7 cells at 30 uM measured after 72 hrs by AlamarBlue assay relative to control). Details: MCF7, 72 h, read-out: GI.
Format: functional
Procedure, shortened: as §1

SMILES	inhibition of growth at 30 µM
NC(=O)c1ccccc1Nc1cccc(OCCc2ccccc2)c1	30%

These molecules were tested on MCF7 (assay: Growth inhibition of human MCF7 cells measured after 72 hrs by AlamarBlue assay). Details: MCF7, 72 h.
Format: functional
Procedure, shortened: as §1

GI50	SMILES
8.43 µM	C[C@H](NC(=O)[C@H](CCCCNC(=S)CNC(=O)c1ccccc1Nc1cccc(OCCc2ccccc2)c1)NC(=O)OCc1ccccc1)C(N)=O

Each molecule was assayed against T2, NAD-dependent protein deacetylase sirtuin-1 (Homo sapiens) (UniProt Q96EB6) (assay: Inhibition of human N-terminal His-tagged SIRT1 expressed in Escherichia coli at 100 uM using p53 (Arg-His-Lys-Lys(Ac)) (379 to 382 residues) as substrate incubated for 3 hrs measured up to 30 mins by fluorescence assay relative to control). Details: not given.
T2 sequence (whole entry): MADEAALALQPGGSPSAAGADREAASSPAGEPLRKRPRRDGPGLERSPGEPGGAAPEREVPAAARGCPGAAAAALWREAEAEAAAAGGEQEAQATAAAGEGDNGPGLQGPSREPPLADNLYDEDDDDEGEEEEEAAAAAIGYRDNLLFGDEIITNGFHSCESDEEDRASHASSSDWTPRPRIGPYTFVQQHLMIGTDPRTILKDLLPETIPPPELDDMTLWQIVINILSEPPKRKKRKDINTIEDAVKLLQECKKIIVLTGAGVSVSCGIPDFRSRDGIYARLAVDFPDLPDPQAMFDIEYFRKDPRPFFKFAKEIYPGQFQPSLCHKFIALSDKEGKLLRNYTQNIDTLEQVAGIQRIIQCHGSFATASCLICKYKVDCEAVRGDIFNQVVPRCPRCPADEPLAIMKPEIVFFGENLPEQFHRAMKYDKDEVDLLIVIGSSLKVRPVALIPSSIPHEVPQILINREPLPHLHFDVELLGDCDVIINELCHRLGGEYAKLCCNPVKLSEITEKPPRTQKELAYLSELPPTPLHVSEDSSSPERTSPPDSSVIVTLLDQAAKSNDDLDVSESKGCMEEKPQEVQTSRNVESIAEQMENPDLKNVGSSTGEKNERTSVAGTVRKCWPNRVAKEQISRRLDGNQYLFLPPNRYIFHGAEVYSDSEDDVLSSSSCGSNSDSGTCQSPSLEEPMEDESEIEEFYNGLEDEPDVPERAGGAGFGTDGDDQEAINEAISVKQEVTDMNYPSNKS

inhibition	SMILES
17%	NC(=O)c1ccccc1Nc1cccc(OCCc2ccccc2)c1

The molecules below were run against T1, NAD-dependent protein deacetylase sirtuin-2 (Homo sapiens) (assay: Inhibition of human N-terminal His-tagged SIRT2 expressed in Escherichia coli at 50 uM using p53 (Gln-Pro-Lys-Lys(Ac)) (317 to 320 residues) as substrate incubated for 3 hrs measured up to 30 mins by fluorescence assay relative to control). Details: not given.

inhibition	SMILES
74%	CN(C)CCNC(=O)c1ccccc1Nc1cccc(OCCc2ccccc2)c1
70%	CC(C)CCNC(=O)c1ccccc1Nc1cccc(OCCc2ccccc2)c1

What follows are molecules tested against T1, NAD-dependent protein deacetylase sirtuin-2 (Homo sapiens) (assay: Inhibition of human N-terminal His-tagged SIRT2 expressed in Escherichia coli at 10 uM using p53 (Gln-Pro-Lys-Lys(Ac)) (317 to 320 residues) as substrate incubated for 3 hrs measured up to 30 mins by fluorescence assay relative to control). Details: not given.

inhibition	SMILES
68%	O=C(NO)c1ccccc1Nc1cccc(OCCc2ccccc2)c1
12%	O=C(O)c1ccccc1Nc1cccc(OCCc2ccccc2)c1
75%	NC(=O)c1ccccc1Nc1cccc(OCCc2ccc3ccccc3c2)c1
77%	C#CCNC(=O)c1ccccc1Nc1cccc(OCCc2ccccc2)c1
61%	CCN(CC)C(=O)c1ccccc1Nc1cccc(OCCc2ccccc2)c1
59%	CN(C)CCNC(=O)c1ccccc1Nc1cccc(OCCc2ccccc2)c1
46%	O=C(NCCc1ccccc1)c1ccccc1Nc1cccc(OCCc2ccccc2)c1
54%	O=C(NOC1CCCCO1)c1ccccc1Nc1cccc(OCCc2ccccc2)c1 (centres undefined)
77%	CC(C)(C)OC(=O)NCCNC(=O)c1ccccc1Nc1cccc(OCCc2ccccc2)c1
26%	Cc1cc(C)nc(SCC(=O)Oc2cccc(Nc3ccccc3C(N)=O)c2)n1
72%	COC(=O)CNC(=O)c1ccccc1Nc1cccc(OCCc2ccccc2)c1
45%	CC(C)CCNC(=O)c1ccccc1Nc1cccc(OCCc2ccccc2)c1
90%	NC(=O)c1ccccc1Nc1cccc(OCCc2ccccc2)c1

The molecules below were run against T3, NAD-dependent protein deacetylase sirtuin-3, mitochondrial (Homo sapiens) (UniProt Q9NTG7) (assay: Inhibition of human N-terminal His-tagged SIRT3 (102 to 399 residues) expressed in Escherichia coli at 100 uM using p53 (Gln-Pro-Lys-Lys(Ac)) (317 to 320 residues) as substrate incubated for 3 hrs measured up to 30 mins by fluorescence assay relative to control). Details: not given.
T3 sequence (whole entry): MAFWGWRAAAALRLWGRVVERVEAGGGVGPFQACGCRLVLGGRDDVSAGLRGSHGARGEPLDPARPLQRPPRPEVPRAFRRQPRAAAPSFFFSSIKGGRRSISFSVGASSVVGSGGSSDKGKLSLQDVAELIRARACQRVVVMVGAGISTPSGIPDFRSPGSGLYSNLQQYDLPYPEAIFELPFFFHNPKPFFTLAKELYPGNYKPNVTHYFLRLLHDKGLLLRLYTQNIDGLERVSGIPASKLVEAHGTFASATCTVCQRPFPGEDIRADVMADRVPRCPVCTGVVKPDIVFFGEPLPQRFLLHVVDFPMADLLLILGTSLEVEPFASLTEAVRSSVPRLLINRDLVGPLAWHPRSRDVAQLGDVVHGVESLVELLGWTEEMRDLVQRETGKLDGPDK

inhibition	SMILES
17%	NC(=O)c1ccccc1Nc1cccc(OCCc2ccccc2)c1

These molecules were tested against NAD-dependent protein deacylase sirtuin-5, mitochondrial (Homo sapiens) (UniProt Q9NXA8) (assay: Inhibition of human N-terminal His-tagged SIRT5 (37 to 310 residues) expressed in Escherichia coli at 100 uM using flour de lys succinyl as substrate incubated for 3 hrs measured up to 30 mins by fluorescence assay relative to control). Details: not given.
NAD-dependent protein deacylase sirtuin-5, mitochondrial (Homo sapiens), sequence (Q9NXA8 37-310 limits assumed): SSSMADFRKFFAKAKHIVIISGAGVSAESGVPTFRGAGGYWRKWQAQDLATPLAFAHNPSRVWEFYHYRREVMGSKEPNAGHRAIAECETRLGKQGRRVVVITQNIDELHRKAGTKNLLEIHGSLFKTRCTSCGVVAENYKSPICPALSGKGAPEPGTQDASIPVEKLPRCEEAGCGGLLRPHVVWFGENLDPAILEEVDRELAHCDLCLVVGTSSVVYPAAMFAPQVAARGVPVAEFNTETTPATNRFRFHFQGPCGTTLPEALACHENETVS

inhibition	SMILES
8%	NC(=O)c1ccccc1Nc1cccc(OCCc2ccccc2)c1

The molecules below were run against T2, NAD-dependent protein deacetylase sirtuin-1 (Homo sapiens) (assay: Inhibition of SIRT1 in human MCF7 cells assessed as H3K9Ac expression at 0.1 uM measured after 24 hrs by Western blot analysis relative to H3). Details: not given.
Format: cell-based
Procedure, shortened: as §2

fold change (FC)	SMILES
1.3	O=C(CCCCCCC(=O)Nc1ccccc1)NO

What follows are molecules tested against T2, NAD-dependent protein deacetylase sirtuin-1 (Homo sapiens) (assay: Inhibition of human N-terminal His-tagged SIRT1 expressed in Escherichia coli at 50 uM using p53 (Arg-His-Lys-Lys(Ac)) (379 to 382 residues) as substrate incubated for 3 hrs measured up to 30 mins by fluorescence assay relative to control). Details: not given.

inhibition	SMILES
13%	O=C(NO)c1ccccc1Nc1cccc(OCCc2ccccc2)c1
2.5%	O=C(O)c1ccccc1Nc1cccc(OCCc2ccccc2)c1
7%	NC(=O)c1ccccc1Nc1cccc(OCCc2ccc3ccccc3c2)c1
12%	C#CCNC(=O)c1ccccc1Nc1cccc(OCCc2ccccc2)c1
11%	CCN(CC)C(=O)c1ccccc1Nc1cccc(OCCc2ccccc2)c1
18%	CN(C)CCNC(=O)c1ccccc1Nc1cccc(OCCc2ccccc2)c1
5%	O=C(NCCc1ccccc1)c1ccccc1Nc1cccc(OCCc2ccccc2)c1
8%	O=C(NOC1CCCCO1)c1ccccc1Nc1cccc(OCCc2ccccc2)c1 (centres undefined)
11%	CC(C)(C)OC(=O)NCCNC(=O)c1ccccc1Nc1cccc(OCCc2ccccc2)c1
7%	Cc1cc(C)nc(SCC(=O)Oc2cccc(Nc3ccccc3C(N)=O)c2)n1
17%	COC(=O)CNC(=O)c1ccccc1Nc1cccc(OCCc2ccccc2)c1
8%	CC(C)CCNC(=O)c1ccccc1Nc1cccc(OCCc2ccccc2)c1
12%	NC(=O)c1ccccc1Nc1cccc(OCCc2ccccc2)c1

Each molecule was assayed on N2a (assay: Induction of neurite outgrowth in mouse Neuro2a cells at 0.2 to 2 uM measured after 24 hrs by microscopic analysis). Details: not given.
Format: functional, cell-based
Procedure, shortened: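 N2a cells were plated at 1×10⁴ cells/mL in DMEM with 10% FBS, then switched to DMEM with 2% FBS for differentiation. Compound was added for 24 or 48 h and morphology scored by microscopy. A cell counted as differentiated if it had ≥1 neurite longer than twice the soma diameter; ≥100 cells were counted per condition. Triplicate experiments, mean ± SD, one-way ANOVA with Dunnett's test.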

SMILES	Activity
CCCCCCCCCCCCCC(=S)NCCCC[C@H](NC(=O)OCc1ccccc1)C(=O)Nc1ccccc1	Active
C[C@H](NC(=O)[C@H](CCCCNC(=S)CNC(=O)c1ccccc1Nc1cccc(OCCc2ccccc2)c1)NC(=O)OCc1ccccc1)C(N)=O	Active
NC(=O)c1ccccc1Nc1cccc(OCCc2ccccc2)c1	Active

Source: ChEMBL document CHEMBL4350992, “Identification of Diketopiperazine-Containing 2-Anilinobenzamides as Potent Sirtuin 2 (SIRT2)-Selective Inhibitors Targeting the "Selectivity Pocket", Substrate-Binding Site, and NAD+-Binding Site” (J Med Chem, 2019)
